Measured values from ChEMBL document CHEMBL5108074 (J Med Chem, 2022).
In brackets after ≈: the same amount, converted by molar mass.

Key:
[1] = target: T1, Plasma kallikrein (Homo sapiens, UniProt P03952); test: Inhibition of DXS induced human whole plasma kallikrein using H-D-Pro-Phe-Arg-AFC as substrate preincubated for 5 mins followed by DXS stimulation by fluorometer analysis; assay type: cell-free
[2] = target: Cytochrome P450 2C19 (Homo sapiens, UniProt P33261); test: Inhibition of CYP2C19 in human liver microsomes assessed as reduction in 4-hydroxymephenytoin metabolite formation incubated for 30 mins in presence of NADPH by LC-MS/MS analysis; assay type: ADME, Microsome
[3] = Thermodynamic solubility of the compound in FaSSGF at 1 mg/ml at pH 1.6 measured after 4 hrs; assay type: physicochemical
Outline: (§1)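 Compound (nominal 1 or 100 mg/mL as free base) added to biorelevant medium preheated to 37 °C: FaSSGF at pH 1.6 or FaSSIF at pH 6.5. Vortexed, then shaken 4 h at 37 °C (~500 rpm). Centrifuged at 15000g for 10 min at 37 °C. Supernatant diluted and quantified against calibration standards. Crystalline material used where stated.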

[4] = Clearance in Sprague-Dawley rat blood at 1 mg/kg, iv measured upto 24 hrs by LC-MS analysis; assay type: ADME, organism-based; settings: whole blood
Outline: (§2)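 Male Sprague-Dawley rats, two per route, single dose. IV: 1 mg/kg given as 1 mL/kg of a nominal 1 mg/mL formulation in vehicle. PO: 10 mg/kg given as 5 mL/kg of a 2 mg/mL formulation. PK parameters from noncompartmental analysis. Clearance expressed relative to rat liver blood flow of 80 mL/min/kg.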

[5] = target: Voltage-gated inwardly rectifying potassium channel KCNH2 (Homo sapiens, UniProt Q12809); test: Inhibition of hERG expressed in CHO cells by whole cell patch clamp assay; assay type: toxicity, cell-based
Outline: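 hERG K+ current recorded by automated whole-cell patch clamp in CHO cells stably expressing hERG. Concentrations tested up to a maximum of 33 μM.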

[6] = Oral bioavailability in Beagle dog at 1 mg/kg measured upto 24 hrs by LC-MS analysis; assay type: ADME, organism-based, Canis lupus familiaris; settings: in vivo
[7] = Half life in Sprague-Dawley rat at 10 mg/kg, po and 1 mg/kg, iv measured upto 24 hrs by LC-MS analysis; assay type: ADME, organism-based; settings: in vivo; outline: as §2
[8] = Clearance in Beagle dog assessed as liver blood flow at 1 mg/kg, iv measured upto 24 hrs by LC-MS analysis; assay type: ADME, organism-based, Canis lupus familiaris; settings: in vivo
[9] = Oral bioavailability in Sprague-Dawley rat at 10 mg/kg measured upto 24 hrs by LC-MS analysis; assay type: ADME, organism-based; settings: in vivo; outline: as §2
[10] = target: Cytochrome P450 2C9 (Homo sapiens, UniProt P11712); test: Inhibition of CYP2C9 in human liver microsomes assessed as reduction in 4 hydroxy-diclofenac metabolite formation incubated for 30 mins in presence of NADPH by LC-MS/MS analysis; assay type: ADME, Microsome
[11] = Clearance in Sprague-Dawley rat assessed as liver blood flow at 1 mg/kg, iv measured upto 24 hrs by LC-MS analysis; assay type: ADME, organism-based; settings: in vivo; outline: as §2
[12] = target: T2, Cytochrome P450 3A4 (Homo sapiens, UniProt P08684); test: Inhibition of CYP3A4 in human liver microsomes assessed as reduction in 6beta-hydroxymidazolam metabolite formation using midazolam as substrate incubated for 30 mins in presence of NADPH by LC-MS/MS analysis; assay type: ADME, Microsome
[13] = Clearance in Beagle dog blood at 1 mg/kg, iv measured upto 24 hrs by LC-MS analysis; assay type: ADME, organism-based, Canis lupus familiaris; settings: whole blood
[14] = Thermodynamic solubility of the compound in FaSSIF at 1 mg/ml at pH 6.5 measured after 4 hrs; assay type: physicochemical; outline: as §1
[15] = target: T3, Cytochrome P450 1A2 (Homo sapiens, UniProt P05177); test: Inhibition of CYP1A2 in human liver microsomes assessed as reduction in acetaminophen metabolite formation incubated for 30 mins in presence of NADPH by LC-MS/MS analysis; assay type: ADME, Microsome
T3 sequence (P05177 whole entry): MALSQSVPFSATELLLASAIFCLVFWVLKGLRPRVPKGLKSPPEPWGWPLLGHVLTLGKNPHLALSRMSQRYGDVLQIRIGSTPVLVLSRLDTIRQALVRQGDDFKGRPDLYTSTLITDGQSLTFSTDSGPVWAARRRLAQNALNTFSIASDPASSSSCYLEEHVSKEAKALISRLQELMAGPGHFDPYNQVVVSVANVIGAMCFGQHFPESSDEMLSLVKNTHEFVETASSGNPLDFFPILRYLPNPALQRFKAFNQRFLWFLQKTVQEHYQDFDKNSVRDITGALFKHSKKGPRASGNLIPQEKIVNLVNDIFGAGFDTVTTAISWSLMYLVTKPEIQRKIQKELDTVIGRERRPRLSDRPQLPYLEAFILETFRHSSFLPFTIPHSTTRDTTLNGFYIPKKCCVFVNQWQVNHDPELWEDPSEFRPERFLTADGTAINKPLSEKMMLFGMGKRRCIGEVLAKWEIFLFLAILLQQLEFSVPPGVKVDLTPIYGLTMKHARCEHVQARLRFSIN

[16] = target: Cytochrome P450 2D6 (Homo sapiens, UniProt P10635); test: Inhibition of CYP2D6 in human liver microsomes assessed as reduction in dextrorphan metabolite formation incubated for 30 mins in presence of NADPH by LC-MS/MS analysis; assay type: ADME, Microsome
[17] = Volume of distribution at steady state in Beagle dog at 1 mg/kg, po and 1 mg/kg, iv measured upto 24 hrs by LC-MS analysis; assay type: ADME, organism-based, Canis lupus familiaris; settings: in vivo
[18] = Apparent permeability of the compound across apical side to basolateral side in human Caco-2 cells incubated for 1 hr by LC-MS/MS analysis; settings: caco-2, 1 h
[19] = Metabolic stability in human liver microsomes assessed as intrinsic clearance per mg of protein measured upto 60 mins in presence of NADPH regenerating system by LC-MS/MS analysis; assay type: ADME, Microsome; settings: microsomes, 1 h
[20] = Half life in Beagle dog at 1 mg/kg, po and 1 mg/kg, iv measured upto 24 hrs by LC-MS analysis; assay type: ADME, organism-based, Canis lupus familiaris; settings: in vivo
[21] = target: T2, Cytochrome P450 3A4; test: Inhibition of CYP3A4 in human liver microsomes assessed as reduction in 6beta-hydroxytestosterone metabolite formation using testosterone as substrate incubated for 30 mins in presence of NADPH by LC-MS/MS analysis; assay type: ADME, Microsome
[22] = Kinetic solubility of the compound in 0.1N HCl
[23] = Kinetic solubility of the compound in aqueous assay buffer at pH 7.7
[24] = target: T1, Plasma kallikrein; test: Inhibition of human plasma kallikrein using H-D-Pro-Phe-Arg-AFC as flurogenic substrate preincubated for 5 mins followed by substrate addition by fluorometer analysis; assay type: cell-free
[25] = Thermodynamic solubility of the compound in FaSSGF at 1 mg/ml at pH 1.6 using crystalline form of sample measured after 4 hrs; assay type: physicochemical; settings: pH 1.6, 4 h; outline: as §1
[26] = target: Cytochrome P450 2B6 (Homo sapiens, UniProt P20813); test: Inhibition of CYP2B6 in human liver microsomes assessed as reduction in hydroxybupropion metabolite formation incubated for 30 mins in presence of NADPH by LC-MS/MS analysis; assay type: ADME, Microsome
[27] = Thermodynamic solubility of the compound in FaSSIF at 1 mg/ml at pH 6.5 using crystalline form of sample measured after 4 hrs; assay type: physicochemical; settings: simulated gi fluid, pH 6.5, 4 h; outline: as §1
[28] = target: Cytochrome P450 2C8 (Homo sapiens, UniProt P10632); test: Inhibition of CYP2C8 in human liver microsomes assessed as reduction in 6 alpha-hydroxypaclitaxel metabolite formation incubated for 30 mins in presence of NADPH by LC-MS/MS analysis; assay type: ADME, Microsome
Chain of Cytochrome P450 2C8 (P10632 whole entry): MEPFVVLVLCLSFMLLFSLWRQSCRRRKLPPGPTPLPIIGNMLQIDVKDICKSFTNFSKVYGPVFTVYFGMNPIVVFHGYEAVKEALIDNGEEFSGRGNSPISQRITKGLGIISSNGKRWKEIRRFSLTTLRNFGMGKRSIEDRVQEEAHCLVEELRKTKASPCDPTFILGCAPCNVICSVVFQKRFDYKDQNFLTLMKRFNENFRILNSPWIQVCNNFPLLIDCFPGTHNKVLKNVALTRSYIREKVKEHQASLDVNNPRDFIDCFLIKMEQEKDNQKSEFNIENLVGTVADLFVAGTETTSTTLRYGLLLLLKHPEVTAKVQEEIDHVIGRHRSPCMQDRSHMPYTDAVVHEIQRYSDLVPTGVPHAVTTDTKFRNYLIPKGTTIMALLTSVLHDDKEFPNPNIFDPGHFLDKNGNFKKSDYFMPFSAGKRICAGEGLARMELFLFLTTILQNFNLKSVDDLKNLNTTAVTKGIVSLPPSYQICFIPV

T2 sequence (P08684 whole entry): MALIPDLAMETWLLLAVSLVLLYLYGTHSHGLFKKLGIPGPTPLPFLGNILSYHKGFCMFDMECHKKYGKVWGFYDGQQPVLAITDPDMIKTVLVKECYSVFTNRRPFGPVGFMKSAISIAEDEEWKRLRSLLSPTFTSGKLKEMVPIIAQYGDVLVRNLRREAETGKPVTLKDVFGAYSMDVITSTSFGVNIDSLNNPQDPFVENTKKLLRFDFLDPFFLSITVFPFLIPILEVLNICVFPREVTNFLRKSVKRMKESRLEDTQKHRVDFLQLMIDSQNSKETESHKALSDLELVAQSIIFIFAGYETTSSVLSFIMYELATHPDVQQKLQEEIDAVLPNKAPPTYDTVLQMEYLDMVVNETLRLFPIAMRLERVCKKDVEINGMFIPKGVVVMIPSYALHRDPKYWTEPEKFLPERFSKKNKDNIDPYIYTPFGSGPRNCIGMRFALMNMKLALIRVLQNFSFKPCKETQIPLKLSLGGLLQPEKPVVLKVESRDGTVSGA
T1 sequence (P03952 20-390 limits assumed): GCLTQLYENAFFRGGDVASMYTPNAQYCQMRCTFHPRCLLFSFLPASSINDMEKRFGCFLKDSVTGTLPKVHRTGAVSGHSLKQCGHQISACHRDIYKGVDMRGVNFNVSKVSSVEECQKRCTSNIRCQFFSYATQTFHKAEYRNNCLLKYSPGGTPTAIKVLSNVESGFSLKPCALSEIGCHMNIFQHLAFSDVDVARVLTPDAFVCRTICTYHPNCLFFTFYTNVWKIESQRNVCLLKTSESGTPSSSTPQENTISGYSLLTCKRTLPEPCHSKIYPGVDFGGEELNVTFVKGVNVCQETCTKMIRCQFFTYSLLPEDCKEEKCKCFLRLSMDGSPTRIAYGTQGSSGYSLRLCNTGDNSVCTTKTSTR
T1 sequence (P03952 391-638 limits assumed): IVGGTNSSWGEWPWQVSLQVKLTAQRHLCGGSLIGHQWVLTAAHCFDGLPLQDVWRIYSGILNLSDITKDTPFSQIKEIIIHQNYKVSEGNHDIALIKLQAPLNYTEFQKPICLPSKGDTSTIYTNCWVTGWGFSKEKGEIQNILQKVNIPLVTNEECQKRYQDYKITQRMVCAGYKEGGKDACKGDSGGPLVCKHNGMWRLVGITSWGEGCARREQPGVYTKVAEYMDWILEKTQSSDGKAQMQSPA
Chain of Cytochrome P450 2D6 (P10635 whole entry): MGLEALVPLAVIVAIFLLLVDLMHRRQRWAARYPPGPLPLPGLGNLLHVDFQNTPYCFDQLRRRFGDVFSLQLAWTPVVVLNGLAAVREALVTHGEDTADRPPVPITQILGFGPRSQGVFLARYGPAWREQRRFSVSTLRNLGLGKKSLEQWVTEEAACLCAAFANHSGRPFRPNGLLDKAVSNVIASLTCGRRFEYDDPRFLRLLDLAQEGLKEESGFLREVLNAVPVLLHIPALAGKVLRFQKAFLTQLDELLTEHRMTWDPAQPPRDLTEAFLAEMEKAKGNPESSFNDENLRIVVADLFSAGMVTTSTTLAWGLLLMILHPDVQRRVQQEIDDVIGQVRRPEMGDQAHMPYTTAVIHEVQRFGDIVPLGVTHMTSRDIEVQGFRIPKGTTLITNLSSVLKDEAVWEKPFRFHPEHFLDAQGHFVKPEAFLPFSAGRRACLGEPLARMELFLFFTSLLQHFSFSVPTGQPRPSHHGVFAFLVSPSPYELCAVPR
Chain of Cytochrome P450 2C19 (P33261 whole entry): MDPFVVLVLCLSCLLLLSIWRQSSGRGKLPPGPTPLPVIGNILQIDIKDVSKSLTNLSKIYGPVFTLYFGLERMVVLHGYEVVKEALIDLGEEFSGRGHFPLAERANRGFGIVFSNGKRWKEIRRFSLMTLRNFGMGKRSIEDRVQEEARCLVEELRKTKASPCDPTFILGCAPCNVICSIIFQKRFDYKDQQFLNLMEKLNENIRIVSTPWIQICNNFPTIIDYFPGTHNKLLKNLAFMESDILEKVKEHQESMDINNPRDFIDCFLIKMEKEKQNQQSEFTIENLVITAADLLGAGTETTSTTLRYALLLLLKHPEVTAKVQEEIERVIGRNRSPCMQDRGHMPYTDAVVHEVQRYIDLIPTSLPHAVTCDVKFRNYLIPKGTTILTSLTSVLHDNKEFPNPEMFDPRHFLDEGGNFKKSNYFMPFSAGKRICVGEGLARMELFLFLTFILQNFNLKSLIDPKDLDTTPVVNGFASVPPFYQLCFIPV
Chain of Voltage-gated inwardly rectifying potassium channel KCNH2 (Q12809 whole entry): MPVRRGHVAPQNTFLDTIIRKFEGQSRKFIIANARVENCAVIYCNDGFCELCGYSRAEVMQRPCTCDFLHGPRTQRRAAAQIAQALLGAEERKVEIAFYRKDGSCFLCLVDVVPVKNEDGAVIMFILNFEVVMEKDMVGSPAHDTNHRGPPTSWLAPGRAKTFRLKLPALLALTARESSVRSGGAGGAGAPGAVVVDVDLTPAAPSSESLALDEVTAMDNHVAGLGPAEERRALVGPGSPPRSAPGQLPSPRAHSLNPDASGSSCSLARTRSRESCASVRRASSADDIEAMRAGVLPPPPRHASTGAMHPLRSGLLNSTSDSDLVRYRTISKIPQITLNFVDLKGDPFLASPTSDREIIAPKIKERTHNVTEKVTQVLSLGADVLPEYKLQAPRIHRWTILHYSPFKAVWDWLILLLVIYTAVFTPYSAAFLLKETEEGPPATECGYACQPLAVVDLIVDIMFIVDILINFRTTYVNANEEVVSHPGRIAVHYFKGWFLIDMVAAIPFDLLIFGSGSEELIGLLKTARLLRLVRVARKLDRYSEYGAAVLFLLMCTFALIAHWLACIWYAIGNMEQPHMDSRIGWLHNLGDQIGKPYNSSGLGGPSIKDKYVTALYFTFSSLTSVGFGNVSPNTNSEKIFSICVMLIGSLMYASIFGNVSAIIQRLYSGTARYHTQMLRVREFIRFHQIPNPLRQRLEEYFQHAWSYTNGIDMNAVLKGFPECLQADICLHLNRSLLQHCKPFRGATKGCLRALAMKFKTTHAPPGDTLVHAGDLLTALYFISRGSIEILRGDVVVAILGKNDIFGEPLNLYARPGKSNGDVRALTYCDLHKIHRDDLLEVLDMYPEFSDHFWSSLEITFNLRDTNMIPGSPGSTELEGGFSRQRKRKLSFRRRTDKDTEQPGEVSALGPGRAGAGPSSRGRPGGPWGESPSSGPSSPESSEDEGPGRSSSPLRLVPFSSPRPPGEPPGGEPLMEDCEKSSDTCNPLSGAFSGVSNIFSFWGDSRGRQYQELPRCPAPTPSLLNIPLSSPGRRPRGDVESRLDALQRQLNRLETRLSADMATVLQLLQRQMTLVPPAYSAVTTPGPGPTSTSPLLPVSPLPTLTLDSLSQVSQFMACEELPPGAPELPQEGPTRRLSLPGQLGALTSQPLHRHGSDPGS
Chain of Cytochrome P450 2C9 (P11712 whole entry): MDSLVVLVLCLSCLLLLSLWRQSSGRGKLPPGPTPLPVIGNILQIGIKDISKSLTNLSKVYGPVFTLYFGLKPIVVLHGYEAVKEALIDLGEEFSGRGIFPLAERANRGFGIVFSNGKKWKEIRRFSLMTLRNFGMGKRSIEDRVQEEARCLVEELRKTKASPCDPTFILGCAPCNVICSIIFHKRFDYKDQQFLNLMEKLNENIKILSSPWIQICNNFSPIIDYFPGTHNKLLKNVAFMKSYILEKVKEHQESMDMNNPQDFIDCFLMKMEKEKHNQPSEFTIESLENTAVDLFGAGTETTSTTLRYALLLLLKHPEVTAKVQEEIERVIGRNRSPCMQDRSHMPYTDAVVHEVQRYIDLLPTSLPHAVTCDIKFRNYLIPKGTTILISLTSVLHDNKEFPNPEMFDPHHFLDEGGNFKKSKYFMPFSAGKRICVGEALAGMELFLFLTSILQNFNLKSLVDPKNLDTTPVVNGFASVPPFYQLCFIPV
Chain of Cytochrome P450 2B6 (P20813 whole entry): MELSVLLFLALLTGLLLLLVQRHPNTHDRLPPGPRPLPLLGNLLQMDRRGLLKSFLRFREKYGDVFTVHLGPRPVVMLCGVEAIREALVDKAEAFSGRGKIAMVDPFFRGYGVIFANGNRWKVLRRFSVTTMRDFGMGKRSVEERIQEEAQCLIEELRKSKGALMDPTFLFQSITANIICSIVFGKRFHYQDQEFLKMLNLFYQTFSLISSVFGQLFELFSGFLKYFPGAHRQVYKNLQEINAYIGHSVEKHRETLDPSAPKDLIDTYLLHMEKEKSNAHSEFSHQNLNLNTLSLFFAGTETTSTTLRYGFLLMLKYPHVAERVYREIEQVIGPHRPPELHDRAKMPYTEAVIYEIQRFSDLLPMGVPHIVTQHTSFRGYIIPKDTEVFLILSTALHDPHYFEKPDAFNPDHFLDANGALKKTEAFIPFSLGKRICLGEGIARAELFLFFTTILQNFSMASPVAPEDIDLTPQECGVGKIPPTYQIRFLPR

Compound	IC50 [1] [µM]	IC50 [2] [µM]	clearance [4] [mL/min/kg]	IC50 [5] [µM]	F [6] [%]	t1/2 [7] [h]	LBF [8] [%]	F [9] [%]	IC50 [10] [µM]	LBF [11] [%]	IC50 [12] [µM]	clearance [13] [mL/min/kg]	IC50 [15] [µM]	IC50 [16] [µM]	Vdss [17] [L/kg]	Papp [18]	microsomal intrinsic clearance [19] [µL/min]	IC50 [21] [µM]	solubility kinetic [22] [µg/mL]	solubility kinetic [23] [µg/mL]	further results
COc1ccnc(CNC(=O)c2cn(Cc3ccc(Cn4ccccc4=O)cc3)nc2C(F)(F)F)c1F	0.076	> 25	11.1	> 33	32	1.1	48	97	> 25	14	> 25	15.9	> 25	> 25	0.63	17 10^-6 cm/s	49	> 25	–	–	Therm_solubility ([3]; buffer, pH 1.6, 4 h): 690 µg/mL; Therm_solubility ([14]; simulated gi fluid, pH 6.5, 4 h): 20 µg/mL; t1/2 [20]: 0.9 h
COCc1nn(Cc2ccc(Cn3ccccc3=O)cc2)cc1C(=O)NCc1c(C#N)ccc(OC)c1F	–	–	27.6	–	–	1.1	–	20	–	35	–	–	–	–	–	14 10^-6 cm/s	58	–	> 120	> 120	solubility thermodynamic at 4 h ([3]; FaSSGF, pH 1.6, read-out: Therm_solubility): 21 µg/mL (≈ 40.7 µM); solubility thermodynamic at 4 h ([14]; FaSSIF, pH 6.5, read-out: Therm_solubility): 31 µg/mL (≈ 60.1 µM); IC50 [24]: 0.001 µM
COCc1nn(Cc2ccc(Cn3ccccc3=O)cc2)cc1C(=O)NCc1c(F)ccc(OC)c1F	0.5	> 25	23.7	> 33	16	0.7	74	64	13	30	19	24.5	> 25	> 25	0.36	18 10^-6 cm/s	92	11	> 120	> 120	Therm_solubility [25]: 9 µg/mL; IC50 [26]: > 25 µM; IC50 [24]: 0.006 µM; Therm_solubility [27]: 9 µg/mL; IC50 [28]: 14 µM
